Experiments:
[1] = biological target: T1, Kinesin-like protein KIF11 (Homo sapiens, UniProt P52732); test: Inhibition of human Eg5 expressed in Escherichia coli assessed as microtubule-activated ATPase activity by spectrophotometry
T1 sequence (P52732 whole entry): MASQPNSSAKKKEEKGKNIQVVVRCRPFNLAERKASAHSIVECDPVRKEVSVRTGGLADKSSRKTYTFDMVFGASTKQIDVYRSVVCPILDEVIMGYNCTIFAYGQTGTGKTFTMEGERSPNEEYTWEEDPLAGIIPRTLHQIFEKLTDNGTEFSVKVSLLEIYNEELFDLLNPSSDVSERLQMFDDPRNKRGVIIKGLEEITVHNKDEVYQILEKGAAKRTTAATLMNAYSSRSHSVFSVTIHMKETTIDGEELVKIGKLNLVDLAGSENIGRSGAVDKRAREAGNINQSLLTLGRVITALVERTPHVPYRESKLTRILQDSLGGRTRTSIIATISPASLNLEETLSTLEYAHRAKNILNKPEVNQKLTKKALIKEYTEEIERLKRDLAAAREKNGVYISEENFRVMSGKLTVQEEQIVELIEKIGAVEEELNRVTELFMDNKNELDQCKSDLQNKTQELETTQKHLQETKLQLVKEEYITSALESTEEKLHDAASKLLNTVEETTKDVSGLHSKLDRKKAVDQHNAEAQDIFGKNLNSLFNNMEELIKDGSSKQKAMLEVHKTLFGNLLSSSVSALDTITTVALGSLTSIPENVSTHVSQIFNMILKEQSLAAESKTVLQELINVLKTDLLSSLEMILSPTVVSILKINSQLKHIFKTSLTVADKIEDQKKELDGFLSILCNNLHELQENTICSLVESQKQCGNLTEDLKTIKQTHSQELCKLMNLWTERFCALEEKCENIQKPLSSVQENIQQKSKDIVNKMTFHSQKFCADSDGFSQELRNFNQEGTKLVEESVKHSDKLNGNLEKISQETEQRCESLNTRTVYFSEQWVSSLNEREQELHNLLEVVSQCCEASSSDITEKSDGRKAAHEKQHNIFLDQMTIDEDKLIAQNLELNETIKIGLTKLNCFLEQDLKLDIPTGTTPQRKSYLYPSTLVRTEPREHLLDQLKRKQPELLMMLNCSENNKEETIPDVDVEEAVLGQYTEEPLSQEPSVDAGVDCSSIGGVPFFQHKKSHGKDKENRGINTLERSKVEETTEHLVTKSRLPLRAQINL
Method in brief: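 Eg5 residues 2-386 expressed from pET28a in E. coli (0.5 mM IPTG, 20 h at 20 °C), purified on SP-Sepharose then Mono-Q, and dialyzed into PIPES pH 7.5 ATPase buffer. Assay contained 20 mM PIPES pH 7.5, 5.0 mM MgCl2, 1 mM EGTA, paclitaxel-stabilized MTs, ATP and 2% DMSO. Started with ATP, 37 °C for 30 min; Pi detected by malachite green with citrate stop, A610. No-enzyme and no-MT backgrounds subtracted; means of ≥3 experiments.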

[2] = test system: A549; test: Antiproliferative activity against human A549 cells after 48 hrs by SRB assay; settings: A549, 48 h
[3] = test system: AGS; test: Antiproliferative activity against human AGS cells after 48 hrs by SRB assay
[4] = test system: HepG2; test: Antiproliferative activity against human HepG2 cells after 48 hrs by SRB assay; settings: HepG2, 48 h
[5] = test system: PC-3; test: Antiproliferative activity against human PC3 cells after 48 hrs by SRB assay; settings: PC-3, 48 h
[6] = test system: HT-29; test: Antiproliferative activity against human HT-29 cells after 48 hrs by SRB assay; settings: HT-29, 48 h

SMILES	IC50 [1]	IC50 [2]	IC50 [3]	IC50 [4]	IC50 [5]	IC50 [6]
CC(N)C(=O)N1CCc2c([nH]c3ccc(Cl)cc23)C1c1cccc(O)c1 (stereo not given)	0.483 µM	5.65 µM				
Cc1ccc2[nH]c3c(c2c1)CCN(CCN)C3c1cccc(O)c1 (racemic)	0.237 µM	7.79 µM				
NCCC(=O)N1CCc2c([nH]c3c(Cl)cccc23)C1c1cccc(O)c1 (racemic)	0.04 µM	0.94 µM	1.31 µM	7.47 µM	1.28 µM	5.75 µM
NCCNC(=O)C1Cc2c([nH]c3ccccc23)C(c2cccc(O)c2)N1 (racemic)	0.065 µM	> 10 µM				
Cc1ccc2[nH]c3c(c2c1)CCN(C(=O)c1ccc(N)cc1)C3c1cccc(O)c1 (racemic)	0.05 µM	7.93 µM	8.86 µM	> 10 µM	> 10 µM	7.47 µM
Cc1ccc2[nH]c3c(c2c1)CCN(CCCN)C3c1cccc(O)c1 (racemic)	0.083 µM	6.86 µM				
Cc1ccc2[nH]c3c(c2c1)CCN(CCCCN)C3c1cccc(O)c1 (racemic)	0.454 µM	9.19 µM				
NCCCN1CCc2c([nH]c3ccc(Cl)cc23)C1c1cccc(O)c1 (racemic)	0.204 µM	6.73 µM				
NCCN1CCc2c([nH]c3ccc(Cl)cc23)C1c1cccc(O)c1 (racemic)	0.007 µM	8.7 µM				
CCCC(=O)N1CCc2c([nH]c3ccc(Cl)cc23)C1c1c[nH]c2ccccc12 (racemic)	0.163 µM	9.11 µM	7.06 µM	7.64 µM	7.29 µM	5.86 µM
Cc1ccc2[nH]c3c(c2c1)CCN(C)C3c1cccc(O)c1 (racemic)	0.462 µM	8.73 µM				
Cc1ccc2[nH]c3c(c2c1)CCN(Cc1ccccc1)C3c1cccc(O)c1 (racemic)	12.4 µM	6.86 µM				
CCCC(=O)N1CCc2c([nH]c3ccc(C)cc23)C1c1c[nH]c2ccccc12 (racemic)	< 0.001 µM	> 10 µM				
CN1CCc2c([nH]c3ccc(Cl)cc23)C1c1cccc(O)c1 (racemic)	0.664 µM	1.38 µM	0.75 µM	> 10 µM	> 10 µM	7.4 µM
CCCN1CCc2c([nH]c3ccc(Cl)cc23)C1c1cccc(O)c1 (racemic)	0.169 µM	1.55 µM				
Oc1cccc(C2c3[nH]c4ccc(Cl)cc4c3CCN2Cc2ccccc2)c1 (racemic)	0.71 µM	5.7 µM				

SMILES	IC50 [1]	IC50 [2]	IC50 [3]	IC50 [4]	IC50 [5]	IC50 [6]
CCOC(=O)C1Cc2c([nH]c3ccccc23)C(c2cccc(O)c2)N1C(C)=O (racemic)	0.724 µM	> 10 µM				
CCOC(=O)C1Cc2c([nH]c3ccccc23)C(c2cccc(O)c2)N1C(=O)CC (racemic)	0.075 µM	> 10 µM				
CC(=O)N1CCc2c([nH]c3ccc(C)cc23)C1c1c[nH]c2ccccc12 (racemic)	0.051 µM	> 10 µM				
Nc1ccc(C(=O)N2CCc3c([nH]c4ccc(Cl)cc34)C2c2cccc(O)c2)cc1 (racemic)	0.076 µM	6.66 µM	6.07 µM	8.52 µM	7.3 µM	6.3 µM
NCCC(=O)N1CCc2c([nH]c3ccc(Cl)cc23)C1c1c[nH]c2ccccc12 (racemic)	0.043 µM	1.79 µM	6.16 µM	> 10 µM	1.55 µM	6.28 µM
CCCC(=O)N1C(C(=O)O)Cc2c([nH]c3ccccc23)C1c1cccc(O)c1 (racemic)	3.45 µM	> 10 µM				
Cc1ccc2[nH]c3c(c2c1)CCN(C(=O)C(C)C)C3c1c[nH]c2ccccc12 (racemic)	0.216 µM	> 10 µM				
CCCC(=O)N1C(C(=O)OCC)Cc2c([nH]c3ccccc23)C1c1cccc(O)c1 (racemic)	0.224 µM	> 10 µM				
CCC(=O)N1C(C(=O)O)Cc2c([nH]c3ccccc23)C1c1cccc(O)c1 (racemic)	0.118 µM	> 10 µM				
O=C(NCCO)C1Cc2c([nH]c3ccccc23)C(c2cccc(O)c2)N1 (racemic)	0.29 µM	> 10 µM				
NCCCCN1CCc2c([nH]c3ccc(Cl)cc23)C1c1cccc(O)c1 (racemic)	0.347 µM	9.06 µM				
CCOC(=O)C1Cc2c([nH]c3ccccc23)C(c2cccc(O)c2)N1C(=O)C(C)C (racemic)	0.38 µM	> 10 µM				
CC(C)Oc1cccc(C2c3[nH]c4ccc(Cl)cc4c3CCN2CCN)c1 (racemic)		8.7 µM	8.39 µM	> 10 µM	> 10 µM	7.44 µM
CC(=O)N1CCc2c([nH]c3ccc(Cl)cc23)C1c1c[nH]c2ccccc12 (racemic)	0.337 µM	9.8 µM				
CC(C)C(=O)N1CCc2c([nH]c3ccc(Cl)cc23)C1c1c[nH]c2ccccc12 (racemic)	1.7 µM	6.83 µM				
CCC(c1nc2cc(Cl)ccc2c(=O)n1Cc1ccccc1)N(CCCN(C)C)C(=O)c1ccc(Br)cc1 (stereo not given) [CK0106023]	0.049 µM	7.02 µM	5.1 µM	> 10 µM	> 10 µM	3.33 µM
